Measured values published in ChEMBL document CHEMBL4689842, “EUbOPEN Chemogenomics Library wave 1” (2021).

Tested on: HEK-293T
Experiment: Multiplex assay against HEK293T;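 for Population Tubulin-Different-Phenotype (%): share of the cells with healthy nuclei that show this phenotype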
Type: toxicity, cell-based
Settings: human
How it was run: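 Phenotypes for tubulin, mitochondrial mass and membrane permeability are expressed as per cents of healthy-nucleus cells. Cells were stained live at seeding with Hoechst33342, BioTracker Green Microtubule Cytoskeleton Dye, MitoTracker Red and Annexin V Alexa Fluor 680, then imaged after compound addition on a CQ1 microscope at 37°C and 5% CO2. Machine-learning gating in CellPathfinder separated Hoechst high-intensity objects from normal cells, divided normal cells by nuclear state (healthy, pyknosed, fragmented) and divided pyknosed cells into mitotic or apoptotic.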

[1] = 12 h, 1 µM, compound concentration 1 uM, replicate 1
[2] = 12 h, 1 µM, compound concentration 1 uM, replicate 2
[3] = 12 h, 10 µM, compound concentration 10 uM, replicate 1
[4] = 12 h, 10 µM, compound concentration 10 uM, replicate 2
[5] = 24 h, 1 µM, compound concentration 1 uM, replicate 1
[6] = 24 h, 1 µM, compound concentration 1 uM, replicate 2
[7] = 24 h, 10 µM, compound concentration 10 uM, replicate 1
[8] = 24 h, 10 µM, compound concentration 10 uM, replicate 2
[9] = 48 h, 1 µM, compound concentration 1 uM, replicate 1
[10] = 48 h, 1 µM, compound concentration 1 uM, replicate 2
[11] = 48 h, 10 µM, compound concentration 10 uM, replicate 1
[12] = 48 h, 10 µM, compound concentration 10 uM, replicate 2

Compound: C=CC(=O)Nc1ccc2[nH]c(=O)n(C3CCN(Cc4ccc(-c5nc6cc[nH]c(=O)c6cc5-c5ccccc5)cc4)CC3)c2c1 [Borussertib]
- Population Apoptotic (%) [1]: 18%
- Population Fragmented Nuclei (%) [1]: 16%
- Population Healthy Nuclei (%) [1]: 66%
- Population Hoechst High Intensity Objects (%) [1]: 13%
- Population Membrane Permeable-Phenotype (%) [1]: 5%
- Population Mitochondria Different-Phenotype (%) [1]: 5%
- Population Mitotic Cells (%) [1]: 81%
- Population Normal (%) [1]: 86%
- Population Pyknosed Nuclei (%) [1]: 17%
- Population Tubulin-Different-Phenotype (%) [1]: 5%
- Total Cell Count [1]: 656
- Population Apoptotic (%) [2]: 14%
- Population Fragmented Nuclei (%) [2]: 7%
- Population Healthy Nuclei (%) [2]: 86%
- Population Hoechst High Intensity Objects (%) [2]: 3%
- Population Membrane Permeable-Phenotype (%) [2]: 3%
- Population Mitochondria Different-Phenotype (%) [2]: 12%
- Population Mitotic Cells (%) [2]: 85%
- Population Normal (%) [2]: 96%
- Population Pyknosed Nuclei (%) [2]: 5%
- Population Tubulin-Different-Phenotype (%) [2]: 12%
- Total Cell Count [2]: 1375
- Population Apoptotic (%) [3]: 24%
- Population Fragmented Nuclei (%) [3]: 17%
- Population Healthy Nuclei (%) [3]: 48%
- Population Hoechst High Intensity Objects (%) [3]: 13%
- Population Membrane Permeable-Phenotype (%) [3]: 9%
- Population Mitochondria Different-Phenotype (%) [3]: 25%
- Population Mitotic Cells (%) [3]: 75%
- Population Normal (%) [3]: 86%
- Population Pyknosed Nuclei (%) [3]: 33%
- Population Tubulin-Different-Phenotype (%) [3]: 44%
- Total Cell Count [3]: 585
- Population Apoptotic (%) [4]: 17%
- Population Fragmented Nuclei (%) [4]: 4%
- Population Healthy Nuclei (%) [4]: 84%
- Population Hoechst High Intensity Objects (%) [4]: 4%
- Population Membrane Permeable-Phenotype (%) [4]: 12%
- Population Mitochondria Different-Phenotype (%) [4]: 43%
- Population Mitotic Cells (%) [4]: 82%
- Population Normal (%) [4]: 95%
- Population Pyknosed Nuclei (%) [4]: 11%
- Population Tubulin-Different-Phenotype (%) [4]: 82%
- Total Cell Count [4]: 1080
- Population Apoptotic (%) [5]: 15%
- Population Fragmented Nuclei (%) [5]: 14%
- Population Healthy Nuclei (%) [5]: 75%
- Population Hoechst High Intensity Objects (%) [5]: 11%
- Population Membrane Permeable-Phenotype (%) [5]: 8%
- Population Mitochondria Different-Phenotype (%) [5]: 3%
- Population Mitotic Cells (%) [5]: 84%
- Population Normal (%) [5]: 88%
- Population Pyknosed Nuclei (%) [5]: 9%
- Population Tubulin-Different-Phenotype (%) [5]: 10%
- Total Cell Count [5]: 716
- Population Apoptotic (%) [6]: 11%
- Population Fragmented Nuclei (%) [6]: 19%
- Population Healthy Nuclei (%) [6]: 77%
- Population Hoechst High Intensity Objects (%) [6]: 4%
- Population Membrane Permeable-Phenotype (%) [6]: 9%
- Population Mitochondria Different-Phenotype (%) [6]: 4%
- Population Mitotic Cells (%) [6]: 88%
- Population Normal (%) [6]: 95%
- Population Pyknosed Nuclei (%) [6]: 3%
- Population Tubulin-Different-Phenotype (%) [6]: 19%
- Total Cell Count [6]: 2108
- Population Apoptotic (%) [7]: 34%
- Population Fragmented Nuclei (%) [7]: 15%
- Population Healthy Nuclei (%) [7]: 60%
- Population Hoechst High Intensity Objects (%) [7]: 16%
- Population Membrane Permeable-Phenotype (%) [7]: 8%
- Population Mitochondria Different-Phenotype (%) [7]: 33%
- Population Mitotic Cells (%) [7]: 65%
- Population Normal (%) [7]: 83%
- Population Pyknosed Nuclei (%) [7]: 23%
- Population Tubulin-Different-Phenotype (%) [7]: 68%
- Total Cell Count [7]: 518
- Population Apoptotic (%) [8]: 16%
- Population Fragmented Nuclei (%) [8]: 8%
- Population Healthy Nuclei (%) [8]: 83%
- Population Hoechst High Intensity Objects (%) [8]: 9%
- Population Membrane Permeable-Phenotype (%) [8]: 9%
- Population Mitochondria Different-Phenotype (%) [8]: 43%
- Population Mitotic Cells (%) [8]: 83%
- Population Normal (%) [8]: 90%
- Population Pyknosed Nuclei (%) [8]: 8%
- Population Tubulin-Different-Phenotype (%) [8]: 90%
- Total Cell Count [8]: 1115

Compound: Cl.O=C(O)c1cc(-c2ccc(C3CCNCC3)cc2)c2ccc(-c3ccc(C(F)(F)F)cc3)cc2c1
- Population Apoptotic (%) [1]: 43%
- Population Fragmented Nuclei (%) [1]: 17%
- Population Healthy Nuclei (%) [1]: 21%
- Population Hoechst High Intensity Objects (%) [1]: 19%
- Population Membrane Permeable-Phenotype (%) [1]: 0%
- Population Mitochondria Different-Phenotype (%) [1]: 76%
- Population Mitotic Cells (%) [1]: 56%
- Population Normal (%) [1]: 80%
- Population Pyknosed Nuclei (%) [1]: 61%
- Population Tubulin-Different-Phenotype (%) [1]: 36%
- Total Cell Count [1]: 147
- Population Apoptotic (%) [2]: 6%
- Population Fragmented Nuclei (%) [2]: 8%
- Population Healthy Nuclei (%) [2]: 38%
- Population Hoechst High Intensity Objects (%) [2]: 6%
- Population Membrane Permeable-Phenotype (%) [2]: 7%
- Population Mitochondria Different-Phenotype (%) [2]: 9%
- Population Mitotic Cells (%) [2]: 93%
- Population Normal (%) [2]: 93%
- Population Pyknosed Nuclei (%) [2]: 52%
- Population Tubulin-Different-Phenotype (%) [2]: 4%
- Total Cell Count [2]: 178
- Population Apoptotic (%) [3]: 62%
- Population Fragmented Nuclei (%) [3]: 16%
- Population Healthy Nuclei (%) [3]: 20%
- Population Hoechst High Intensity Objects (%) [3]: 10%
- Population Membrane Permeable-Phenotype (%) [3]: 3%
- Population Mitochondria Different-Phenotype (%) [3]: 80%
- Population Mitotic Cells (%) [3]: 37%
- Population Normal (%) [3]: 89%
- Population Pyknosed Nuclei (%) [3]: 62%
- Population Tubulin-Different-Phenotype (%) [3]: 49%
- Total Cell Count [3]: 305
- Population Apoptotic (%) [4]: 64%
- Population Fragmented Nuclei (%) [4]: 8%
- Population Healthy Nuclei (%) [4]: 16%
- Population Hoechst High Intensity Objects (%) [4]: 16%
- Population Membrane Permeable-Phenotype (%) [4]: 20%
- Population Mitochondria Different-Phenotype (%) [4]: 66%
- Population Mitotic Cells (%) [4]: 35%
- Population Normal (%) [4]: 83%
- Population Pyknosed Nuclei (%) [4]: 75%
- Population Tubulin-Different-Phenotype (%) [4]: 66%
- Total Cell Count [4]: 111
- Population Apoptotic (%) [5]: 43%
- Population Fragmented Nuclei (%) [5]: 14%
- Population Healthy Nuclei (%) [5]: 33%
- Population Hoechst High Intensity Objects (%) [5]: 22%
- Population Membrane Permeable-Phenotype (%) [5]: 2%
- Population Mitochondria Different-Phenotype (%) [5]: 59%
- Population Mitotic Cells (%) [5]: 56%
- Population Normal (%) [5]: 77%
- Population Pyknosed Nuclei (%) [5]: 51%
- Population Tubulin-Different-Phenotype (%) [5]: 28%
- Total Cell Count [5]: 160
- Population Apoptotic (%) [6]: 9%
- Population Fragmented Nuclei (%) [6]: 8%
- Population Healthy Nuclei (%) [6]: 72%
- Population Hoechst High Intensity Objects (%) [6]: 4%
- Population Membrane Permeable-Phenotype (%) [6]: 4%
- Population Mitochondria Different-Phenotype (%) [6]: 11%
- Population Mitotic Cells (%) [6]: 90%
- Population Normal (%) [6]: 95%
- Population Pyknosed Nuclei (%) [6]: 19%
- Population Tubulin-Different-Phenotype (%) [6]: 9%
- Total Cell Count [6]: 236
- Population Apoptotic (%) [7]: 66%
- Population Fragmented Nuclei (%) [7]: 20%
- Population Healthy Nuclei (%) [7]: 18%
- Population Hoechst High Intensity Objects (%) [7]: 16%
- Population Membrane Permeable-Phenotype (%) [7]: 4%
- Population Mitochondria Different-Phenotype (%) [7]: 78%
- Population Mitotic Cells (%) [7]: 34%
- Population Normal (%) [7]: 83%
- Population Pyknosed Nuclei (%) [7]: 60%
- Population Tubulin-Different-Phenotype (%) [7]: 57%
- Total Cell Count [7]: 297
- Population Apoptotic (%) [8]: 60%
- Population Fragmented Nuclei (%) [8]: 11%
- Population Healthy Nuclei (%) [8]: 16%
- Population Hoechst High Intensity Objects (%) [8]: 28%
- Population Membrane Permeable-Phenotype (%) [8]: 0%
- Population Mitochondria Different-Phenotype (%) [8]: 61%
- Population Mitotic Cells (%) [8]: 39%
- Population Normal (%) [8]: 71%
- Population Pyknosed Nuclei (%) [8]: 72%
- Population Tubulin-Different-Phenotype (%) [8]: 76%
- Total Cell Count [8]: 112
- Population Apoptotic (%) [9]: 38%
- Population Fragmented Nuclei (%) [9]: 25%
- Population Healthy Nuclei (%) [9]: 27%
- Population Hoechst High Intensity Objects (%) [9]: 21%
- Population Membrane Permeable-Phenotype (%) [9]: 2%
- Population Mitochondria Different-Phenotype (%) [9]: 25%
- Population Mitotic Cells (%) [9]: 61%
- Population Normal (%) [9]: 78%
- Population Pyknosed Nuclei (%) [9]: 47%
- Population Tubulin-Different-Phenotype (%) [9]: 19%
- Total Cell Count [9]: 166
- Population Apoptotic (%) [10]: 8%
- Population Fragmented Nuclei (%) [10]: 4%
- Population Healthy Nuclei (%) [10]: 82%
- Population Hoechst High Intensity Objects (%) [10]: 2%
- Population Membrane Permeable-Phenotype (%) [10]: 4%
- Population Mitochondria Different-Phenotype (%) [10]: 1%
- Population Mitotic Cells (%) [10]: 92%
- Population Normal (%) [10]: 97%
- Population Pyknosed Nuclei (%) [10]: 13%
- Population Tubulin-Different-Phenotype (%) [10]: 9%
- Total Cell Count [10]: 390
- Population Apoptotic (%) [11]: 60%
- Population Fragmented Nuclei (%) [11]: 34%
- Population Healthy Nuclei (%) [11]: 7%
- Population Hoechst High Intensity Objects (%) [11]: 21%
- Population Membrane Permeable-Phenotype (%) [11]: 0%
- Population Mitochondria Different-Phenotype (%) [11]: 89%
- Population Mitotic Cells (%) [11]: 39%
- Population Normal (%) [11]: 78%
- Population Pyknosed Nuclei (%) [11]: 58%
- Population Tubulin-Different-Phenotype (%) [11]: 78%
- Total Cell Count [11]: 314
- Population Apoptotic (%) [12]: 40%
- Population Fragmented Nuclei (%) [12]: 13%
- Population Healthy Nuclei (%) [12]: 23%
- Population Hoechst High Intensity Objects (%) [12]: 27%
- Population Membrane Permeable-Phenotype (%) [12]: 20%
- Population Mitochondria Different-Phenotype (%) [12]: 30%
- Population Mitotic Cells (%) [12]: 59%
- Population Normal (%) [12]: 72%
- Population Pyknosed Nuclei (%) [12]: 62%
- Population Tubulin-Different-Phenotype (%) [12]: 95%
- Total Cell Count [12]: 119
